Marks after values point to notes of the source that are not given here.
Columns and labels:
Type in all cases: in vitro ADME
UGT2B17 = target: T1, UGT2B17 (Homo sapiens, UniProt O75795); experiment: Screening of recombinant UGT2B17 for glucuronidation activity; settings: 250 μM substrate, 5 μg protein, 60 min, 37 °C
T1 sequence (O75795 24-530): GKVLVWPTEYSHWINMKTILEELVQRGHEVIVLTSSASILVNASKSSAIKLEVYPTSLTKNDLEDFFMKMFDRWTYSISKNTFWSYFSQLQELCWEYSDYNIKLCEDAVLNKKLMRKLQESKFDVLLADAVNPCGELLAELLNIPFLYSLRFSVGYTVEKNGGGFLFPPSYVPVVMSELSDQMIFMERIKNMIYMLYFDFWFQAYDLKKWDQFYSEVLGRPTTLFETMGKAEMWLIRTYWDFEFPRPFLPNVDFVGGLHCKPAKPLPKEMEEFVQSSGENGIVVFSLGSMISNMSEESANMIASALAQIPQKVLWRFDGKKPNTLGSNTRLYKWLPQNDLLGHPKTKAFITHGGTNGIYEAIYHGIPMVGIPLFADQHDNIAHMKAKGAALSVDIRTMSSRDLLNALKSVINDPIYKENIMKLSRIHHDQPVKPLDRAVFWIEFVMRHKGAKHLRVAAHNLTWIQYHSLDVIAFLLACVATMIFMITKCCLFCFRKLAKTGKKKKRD
Procedure, shortened: (§1)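 UGT1A1, 1A3, 1A4 and 1A6–1A10 were His-tagged and expressed in baculovirus-infected Sf9 cells; UGT2B4, 2B7, 2B15 and 2B17 were commercial membranes run per supplier protocol. 5 μg membrane protein with 250 μM substrate, 2 mM UDP-GlcUA, Tris–HCl pH 7.4, MgCl2, saccharolactone, 2% DMSO; 37 °C, 60 min; no-substrate controls. Products measured by HPLC-UV/vis; β-glucuronidase hydrolysis separated O- from carboxyl glucuronides.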

UGT1A7 [1] = target: T2, UGT1A7 (Homo sapiens, UniProt Q9HAW7); experiment: Screening of recombinant UGT1A7 for glucuronidation activity; settings: 250 μM substrate, 5 μg protein, 60 min, 37 °C
T2 sequence (Q9HAW7 26-530): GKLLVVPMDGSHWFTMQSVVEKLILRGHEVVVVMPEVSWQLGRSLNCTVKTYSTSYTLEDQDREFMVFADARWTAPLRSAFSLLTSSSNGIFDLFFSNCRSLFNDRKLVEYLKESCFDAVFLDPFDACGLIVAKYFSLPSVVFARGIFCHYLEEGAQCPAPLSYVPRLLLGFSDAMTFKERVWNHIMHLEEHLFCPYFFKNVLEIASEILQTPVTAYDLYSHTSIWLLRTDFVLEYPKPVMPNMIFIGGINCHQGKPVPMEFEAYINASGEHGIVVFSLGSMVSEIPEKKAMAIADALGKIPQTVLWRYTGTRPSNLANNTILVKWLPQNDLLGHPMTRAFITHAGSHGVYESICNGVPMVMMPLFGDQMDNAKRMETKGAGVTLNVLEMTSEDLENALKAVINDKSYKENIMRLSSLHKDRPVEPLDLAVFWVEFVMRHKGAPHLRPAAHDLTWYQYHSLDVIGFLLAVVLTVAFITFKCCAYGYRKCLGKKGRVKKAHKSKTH
Procedure, shortened: as §1

UGT1A4 = target: T3, UGT1A4 (Homo sapiens, UniProt P22310); experiment: Screening of recombinant UGT1A4 for glucuronidation activity; settings: 250 μM substrate, 5 μg protein, 60 min, 37 °C
T3 sequence (P22310 29-534): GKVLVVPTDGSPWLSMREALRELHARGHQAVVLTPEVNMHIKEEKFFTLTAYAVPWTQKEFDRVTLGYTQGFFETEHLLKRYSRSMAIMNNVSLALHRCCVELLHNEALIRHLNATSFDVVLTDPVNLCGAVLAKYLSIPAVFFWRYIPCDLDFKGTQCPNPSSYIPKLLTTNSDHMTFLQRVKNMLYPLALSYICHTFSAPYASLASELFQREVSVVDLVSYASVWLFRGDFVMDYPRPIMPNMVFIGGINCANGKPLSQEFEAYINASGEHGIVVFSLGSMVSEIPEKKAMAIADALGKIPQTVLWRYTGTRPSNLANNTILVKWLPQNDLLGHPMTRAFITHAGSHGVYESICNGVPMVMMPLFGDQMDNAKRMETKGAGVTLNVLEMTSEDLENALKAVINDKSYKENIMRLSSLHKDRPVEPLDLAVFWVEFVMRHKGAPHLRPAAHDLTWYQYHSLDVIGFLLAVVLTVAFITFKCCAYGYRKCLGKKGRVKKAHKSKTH
Procedure, shortened: as §1

UGT1A8 = target: T4, UGT1A8 (Homo sapiens, UniProt Q9HAW9); experiment: Screening of recombinant UGT1A8 for glucuronidation activity; settings: 250 μM substrate, 5 μg protein, 60 min, 37 °C
T4 sequence (Q9HAW9 26-530): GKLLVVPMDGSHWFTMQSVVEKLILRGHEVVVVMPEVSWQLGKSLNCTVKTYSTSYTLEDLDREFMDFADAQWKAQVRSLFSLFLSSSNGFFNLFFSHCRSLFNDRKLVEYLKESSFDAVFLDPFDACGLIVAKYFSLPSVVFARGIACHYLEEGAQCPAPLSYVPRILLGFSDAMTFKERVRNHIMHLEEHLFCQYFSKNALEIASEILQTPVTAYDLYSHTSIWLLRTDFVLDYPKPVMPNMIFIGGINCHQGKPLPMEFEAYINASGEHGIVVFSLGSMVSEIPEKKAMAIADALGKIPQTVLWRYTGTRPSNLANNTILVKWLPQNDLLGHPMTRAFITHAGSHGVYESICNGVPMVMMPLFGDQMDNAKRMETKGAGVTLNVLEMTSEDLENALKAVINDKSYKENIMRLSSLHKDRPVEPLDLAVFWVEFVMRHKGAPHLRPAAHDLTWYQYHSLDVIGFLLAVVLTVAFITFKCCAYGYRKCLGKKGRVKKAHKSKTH
Procedure, shortened: as §1

UGT1A7 [2] = target: T2, UGT1A7; experiment: Steady state kinetics of glucuronidation by recombinant UGT1A7
UGT1A1 = target: T5, UGT1A1 (Homo sapiens, UniProt P22309); experiment: Steady state kinetics of glucuronidation by recombinant UGT1A1
T5 sequence (P22309 26-533): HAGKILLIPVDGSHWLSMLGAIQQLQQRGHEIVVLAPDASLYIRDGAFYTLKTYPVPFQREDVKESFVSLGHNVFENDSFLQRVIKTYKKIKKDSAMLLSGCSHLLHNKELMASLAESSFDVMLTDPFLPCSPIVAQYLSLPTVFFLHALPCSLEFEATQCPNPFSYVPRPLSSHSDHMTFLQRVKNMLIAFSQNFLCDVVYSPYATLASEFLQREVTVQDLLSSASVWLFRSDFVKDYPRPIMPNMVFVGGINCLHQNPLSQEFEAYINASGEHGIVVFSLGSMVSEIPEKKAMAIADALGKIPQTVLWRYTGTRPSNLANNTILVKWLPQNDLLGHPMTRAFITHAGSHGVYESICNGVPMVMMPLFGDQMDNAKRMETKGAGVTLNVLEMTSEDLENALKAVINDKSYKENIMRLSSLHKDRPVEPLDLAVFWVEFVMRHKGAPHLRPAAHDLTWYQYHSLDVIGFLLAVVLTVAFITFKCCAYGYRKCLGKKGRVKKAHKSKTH

SMILES | glucuronidation activity (glucuronide formed) (UGT2B17) | glucuronidation activity (glucuronide formed) (UGT1A7 [1]) | glucuronidation activity (glucuronide formed) (UGT1A4) | glucuronidation activity (glucuronide formed) (UGT1A8) | NI-12a-COO-gluc formation (UGT1A7 [2]; COO-glucuronide) | kinetic model (UGT1A7 [2]; NI-12a-O-gluc formation) | Ks (UGT1A7 [2]; NI-12a-O-gluc formation, USI model) | NI-12a-COO-gluc formation (UGT1A1; COO-glucuronide) | NI-12a-O-gluc formation (UGT1A1; O-glucuronide) | NI-ST-05–N–O-gluc formation (UGT1A7 [2]; N–O-glucuronide) | kinetic model (UGT1A1; NI-ST-05–N–O-gluc formation, estimated based on an incomplete data set) | Vmax (UGT1A1; NI-ST-05–N–O-gluc formation, estimated based on an incomplete data set, assuming M–M kinetics)
COc1cc(/C=C/c2cc([N+](=O)[O-])c(O)c([N+](=O)[O-])c2)cc(OC)c1 [DNR-1, (E)-4-(3,5-dimethoxystyryl)-2,6-dinitrophenol] | No activity | No activity | No activity | No activity |  |  |  |  |  |  |  | 
COc1ccc(/C=C(/C(=O)O)c2cc(OC)c(OC)c(OC)c2)cc1O [NI-12a, (E)-3-(3-hydroxy-4-methoxyphenyl)-2-(3,4,5-trimethoxyphenyl)acrylic acid] |  | only the hydroxyl metabolite | not active | only the hydroxyl metabolite | not produced | uncompetitive substrate inhibition and USI | 242 ± 133 µM | too low to be assessed | not produced |  |  | 
COc1ccc(C=Cc2cc(OC)cc(OC)c2/C=N/O)cc1 [NI-ST-05, (E)-2,4-dimethoxy-6-(4-methoxystyryl)benzaldehyde oxime] | inactive | inactive | inactive | inactive |  |  |  |  |  | not produced | M–M ^b | 0.21 ± 0.02 ^b nmol/mg/min
